Measured values of several laboratories.
Each line is one published result; the experiments were not run side by side.
Target: Vascular endothelial growth factor receptor 1 (FLT1, Homo sapiens, UniProt P17948)

O=c1nc(-c2ccccn2)sc2ccccc12
remaining binding (cell-free assay, competition with immobilised ligand; 1 µM): 100%

c1cncc(-c2cccc(Nc3nccc(NC4CCCCC4)n3)c2)c1
remaining binding (binding, competition with immobilised ligand; 10 µM): 71%

O=C(Nc1cccnn1)N1CCC(=Cc2cccc(Oc3ccc(C(F)(F)F)cn3)c2)CC1
remaining binding (cell-free assay, competition with immobilised ligand; 1 µM): 100%

COc1cnc(Nc2cccc(S(N)(=O)=O)c2)nc1N1CCN(c2ccccc2)CC1
remaining binding (binding, competition with immobilised ligand; 1 µM): 97%

CN(C)c1nccc(-c2cnc3ncccn23)n1
remaining binding (binding; 1 µM): 100%

O=C(c1ccc(Nc2ncc(Cl)c(-c3ccc(Cl)s3)n2)cc1)N1CCC(N2CCCC2)CC1
remaining binding (binding, competition with immobilised ligand; 1 µM): 1.2%

CN(C)c1ncc(F)c(-c2cnn3ncccc23)n1
remaining binding (binding; 1 µM): 100%

CCOC(=O)c1cc2cc(-c3cc(C(=O)NCc4ccc(C(=O)O)cc4)nn3C)ccc2[nH]1
remaining binding (cell-free assay, competition with immobilised ligand; 0.1 µM): 97%

N[C@H]1CCN(c2nccc(-c3cnn4ncccc34)n2)C1
remaining binding (binding; 1 µM): 99%

COc1ccc2c(c1)O[C@@H](c1ccc(OC)c(OC)c1)C[C@H]2NC(=O)C1(c2ccc3c(c2)OC(F)(F)O3)CC1
remaining binding (cell-free assay, competition with immobilised ligand; 1 µM): 100%

Cc1cnn2ncc(-c3ccnc(N(C)C)n3)c2c1
remaining binding (binding; 1 µM): 97%

CS(=O)(=O)c1cc(C2(NC(=O)c3cncc4c3cnn4-c3ccc(F)cc3)CC2)ccn1
remaining binding (cell-free assay, competition with immobilised ligand; 1 µM): 100%

O=C(c1ccc(Nc2ncc(Cl)c(-c3cc4ccccc4s3)n2)cc1)N1CCC(N2CCCC2)CC1
remaining binding (binding, competition with immobilised ligand; 1 µM): 6.2%

CN(C(=O)c1ccccc1)c1cc(N(C)c2ccc3c(c2)CCc2ccc(C(=O)NCCN4CCOCC4)cc2C3=O)ccc1F
remaining binding (cell-free assay, competition with immobilised ligand; 1 µM): 85%

C[C@@H]1CCN(c2nccc(-c3cnn4ncccc34)n2)C1
remaining binding (binding; 1 µM): 100%

O=C(NCCCN1CCOCC1)c1ccc(Nc2ncc(Cl)c(-c3ccc(Cl)s3)n2)cc1
remaining binding (binding, competition with immobilised ligand; 1 µM): 5.7%

F[C@@H]1CCN(c2nccc(-c3cnn4ncccc34)n2)C1
remaining binding (binding; 1 µM): 100%

CC1=C(C#N)[C@@H](c2ccc3[nH]nc(C)c3c2)C(C#N)=C(c2ccc(Cl)cc2)N1
remaining binding (cell-free assay, competition with immobilised ligand; 1 µM): 100%

CN(C)c1nccc(-c2cnn3ncccc23)n1
remaining binding (binding; 1 µM): 100%

COc1ncc2cc3ccccc3nc2c1C#N
remaining binding (cell-free assay, competition with immobilised ligand; 5 µM): 95%

Nc1ncc2c(n1)-c1c([nH]c3ccc(C#CC4CC4)cc13)CCCC2
remaining binding (binding, competition with immobilised ligand; 1 µM): 91%

O=C(NCC1CCOCC1)c1n[nH]cc1NC(=O)c1c(F)cccc1F
remaining binding (binding, competition with immobilised ligand; 1 µM): 90%
